{
  "source": "paper PMC7864382",
  "about": "(Clinical cancer research : an official journal of the …, 2020)",
  "key": {"[1]": {"test_system": "pS6RP, p4EBP1, survivin in MDA-MB-468 and HCC1937 cells", "experiment": "Immunoblotting of mTOR pathway effectors and survivin", "assay_type": "cell-based, Human", "settings": "immunoblot, 50 nmol/L at 24 hours, 100 nmol/L at 72 hours; for pS6RP (mTOR pathway effector) level: alisertib-sensitive and -resistant TNBC cell lines", "procedure,_shortened": "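Cells were seeded in 6-well plates for 24 h, then exposed to test compounds at 50 nmol/L for 24 h or 100 nmol/L for 72 h, alone or combined. Cells were harvested with trypsin/EDTA and lysed. 50 µg protein was run on 4–12% Bis-Tris gels and transferred to nitrocellulose. Primary antibodies (S6RP, pS6RP, 4EBP1, p4EBP1, survivin, α-tubulin) were used at 1:1,000 overnight, with DyLight secondaries and infrared imaging.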"}, "CAL51 FUCCI cells": {"test_system": "CAL51 FUCCI cells", "experiment": "FUCCI cell-cycle analysis and relative growth", "assay_type": "cell-based, Human", "settings": "100 nmol/L each, 0 to 96 hours", "procedure,_shortened": "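CAL51 cells transduced with the FUCCI biosensor (G1 red, S/G2–M green) were plated and treated with each test compound at 100 nmol/L, alone or combined. Live-cell fluorescence microscopy in an environmentally controlled chamber ran from 0 to 96 h. Relative growth came from time-lapse image growth curves. Combination was compared with single agents at 72 and 96 h.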"}, "CU_TNBC_004 PDX model [2]": {"test_system": "CU_TNBC_004 PDX model", "experiment": "Tumor growth inhibition in TNBC PDX model CU_TNBC_004", "assay_type": "in vivo, mouse", "settings": "CU_TNBC_004 (alisertib-resistant); TAK-228 0.5 mg/kg daily, alisertib 30 mg/kg daily, p.o.; vs vehicle", "procedure,_shortened": "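Tumor sections were implanted subcutaneously into both flanks by 12-gauge trocar. At an average of 150–300 mm³, mice were randomized to four arms: vehicle, 0.5 mg/kg daily, 30 mg/kg daily, or both combined, all by oral gavage. Caliper measurements and body weights were taken twice weekly; volume = length × width² × 0.52. TGI = [1 − (mean final treated volume/mean final vehicle volume)] × 100.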"}, "CU_TNBC_007 PDX model": {"test_system": "CU_TNBC_007 PDX model", "experiment": "Tumor growth inhibition in TNBC PDX model CU_TNBC_007", "assay_type": "in vivo, mouse", "settings": "TAK-228 0.5 mg/kg daily, alisertib 30 mg/kg daily, vs vehicle", "procedure,_shortened": "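PDX tumor sections were implanted subcutaneously via 12-gauge trocar into both flanks. At a mean of 150–300 mm³ mice were randomized to four arms: vehicle, 0.5 mg/kg daily, 30 mg/kg daily, or combination, all given by oral gavage. Calipers were read twice weekly and volume = length × width² × 0.52. TGI = [1 − (mean final treated volume / mean final vehicle volume)] × 100.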"}, "CU_TNBC_004 PDX model [3]": {"test_system": "CU_TNBC_004 PDX model", "experiment": "SA-β-gal staining and H&E of PDX tumors", "assay_type": "in vivo, mouse", "procedure,_shortened": "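PDX tumors were grown subcutaneously in both flanks. At 150–300 mm³ mice were randomized to vehicle, 0.5 mg/kg daily, 30 mg/kg daily, or combination by oral gavage. Tumors were OCT-embedded, frozen in liquid nitrogen, and cryosectioned. Slides were fixed and stained for SA-β-gal activity at pH 6.0. Matched H&E slides were reviewed by a pathologist to confirm tumor cells. Images were taken at 40×.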"}, "CU_TNBC_004 PDX model [4]": {"test_system": "CU_TNBC_004 PDX model", "experiment": "Immunofluorescence", "assay_type": "in vivo, mouse", "settings": "CU_TNBC_004 tumors", "procedure,_shortened": "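PDX tumor pieces were implanted subcutaneously by trocar into both flanks. At 150–300 mm³ mice were randomized to vehicle, 0.5 mg/kg daily, 30 mg/kg daily, or combination, all by oral gavage. Frozen OCT tumor sections were fixed and blocked (1% BSA/PBS, 1 h, 37°C), then stained with BAX and DR5 primaries and Alexa Fluor 488/555 secondaries (1 h, 37°C). DAPI counterstain was followed by confocal imaging at 60×.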"}, "[5]": {"experiment": "Phase I trial pharmacokinetics in human plasma", "assay_type": "in vivo"}, "[6]": {"test_system": "patients with advanced solid tumors"}, "TNBC patients": {"test_system": "TNBC patients", "settings": "alisertib monotherapy, 14 TNBC patients, phase II trial; cited from earlier work"}, "[7]": {"test_system": "patients with ER+/HER2− metastatic breast cancer", "settings": "cited from earlier work"}, "[8]": {"settings": "human; ref earlier clinical trials; cited from earlier work"}, "[9]": {"settings": "human, plasma, oral, 1 mg, TAK-228 combo dose with alisertib, 1 mg cohort"}, "[10]": {"settings": "human, plasma, oral, 1 mg, TAK-228 run-in dose (single agent), 1 mg cohort"}, "[11]": {"settings": "human, plasma, oral, 3 mg, TAK-228 run-in dose (single agent), 3 mg cohort"}, "[12]": {"settings": "single-agent alisertib, standard dosing schedule"}},
  "note": "Several values for one entry are separate records, joined by “and”; a condition that tells them apart may be missing. Equal entries are not always repeated. Where two headings read alike, the source gives them in different places.",
  "data": [
    {"smiles": "CC(C)n1nc(-c2ccc3oc(N)nc3c2)c2c(N)ncnc21", "note": "[TAK-228]", "values": [
      {"measurement": "p4EBP1 level", "setting": "[1]", "value": "decrease"},
      {"measurement": "survivin (antiapoptotic protein) level", "setting": "[1]", "value": "decrease"},
      {"measurement": "pS6RP (mTOR pathway effector) level", "setting": "[1]", "value": "decrease"},
      {"measurement": "Cell-cycle status (FUCCI)", "setting": "CAL51 FUCCI cells", "value": "continued progression through the cell cycle"},
      {"measurement": "TGI", "setting": "CU_TNBC_004 PDX model [2]", "value": "54.47% and 54.5%"},
      {"measurement": "TGI", "setting": "CU_TNBC_007 PDX model", "value": "30.73% and 30.7%"},
      {"measurement": "Senescent cells by SA-β-gal staining", "setting": "CU_TNBC_004 PDX model [3]", "value": "not observed"},
      {"measurement": "cytoplasmic BAX", "setting": "CU_TNBC_004 PDX model [4]", "value": "increase"},
      {"measurement": "half-life", "setting": "[5]; TAK-228 combo dose with alisertib, 2 mg cohort", "value": "6.0 ± 2.1", "unit": "h"},
      {"measurement": "AUC", "setting": "[5]; [9]", "value": "47.4 ± 13.8", "unit": "ng·h/mL"},
      {"measurement": "AUC", "setting": "[5]; [10]", "value": "46.7 ± 13.1", "unit": "ng·h/mL"},
      {"measurement": "Cmax", "setting": "[5]; [9]", "value": "8.6 ± 4.2", "unit": "ng/mL"},
      {"measurement": "Cmax", "setting": "[5]; [10]", "value": "7.7 ± 2.6", "unit": "ng/mL"},
      {"measurement": "Cmax", "setting": "[5]; human, plasma, oral, 2 mg, TAK-228 combo dose with alisertib, 2 mg cohort", "value": "24.7 ± 13.6", "unit": "ng/mL"},
      {"measurement": "Cmax", "setting": "[5]; human, plasma, oral, 2 mg, TAK-228 run-in dose (single agent), 2 mg cohort", "value": "24.2 ± 8.8", "unit": "ng/mL"},
      {"measurement": "AUC", "setting": "[5]; [11]", "value": "154 ± 110", "unit": "ng·h/mL"},
      {"measurement": "Cmax", "setting": "[5]; [11]", "value": "25.7 ± 9.4", "unit": "ng/mL"},
      {"measurement": "Tmax", "setting": "[5]; human, plasma, oral, 3 mg, Tmax, TAK-228 run-in dose (single agent), 3 mg cohort", "value": "1.3 ± 1.1", "unit": "h"},
      {"measurement": "Patients with adverse effects at least possibly related to the drug", "setting": "[6]; 18 patients, combination treatment", "value": 72, "unit": "%"},
      {"measurement": "Most common toxicities attributed to the drug(s)", "setting": "[6]; attribution to TAK-228 alone, alisertib alone or both drugs", "value": "Rash"},
      {"measurement": "Dose reduction of the drug required", "setting": "[6]; combination treatment, all dose levels", "value": 3, "unit": "patients"},
      {"measurement": "MTD / RP2D of TAK-228 in combination with alisertib", "setting": "[6]; daily, continuous dosing, oral", "value": 2, "unit": "mg"}
    ]},
    {"smiles": "COc1cc(Nc2ncc3c(n2)-c2ccc(Cl)cc2C(c2c(F)cccc2OC)=NC3)ccc1C(=O)O", "note": "[alisertib]", "values": [
      {"measurement": "survivin (antiapoptotic protein) level", "setting": "[1]", "value": "increase"},
      {"measurement": "pS6RP (mTOR pathway effector) level", "setting": "[1]", "value": "increase"},
      {"measurement": "Cell-cycle status (FUCCI)", "setting": "CAL51 FUCCI cells", "value": "continued progression through the cell cycle"},
      {"measurement": "TGI", "setting": "CU_TNBC_004 PDX model [2]", "value": "35.09% and 35.1%"},
      {"measurement": "TGI", "setting": "CU_TNBC_007 PDX model", "value": "51.74% and 51.7%"},
      {"measurement": "Senescent cells by SA-β-gal staining", "setting": "CU_TNBC_004 PDX model [3]", "value": "scattered senescent cells"},
      {"measurement": "MTD / RP2D of alisertib in combination with TAK-228", "setting": "[6]; b.i.d. days 1 to 7 of a 21-day cycle, oral", "value": 30, "unit": "mg"},
      {"measurement": "Most common toxicities attributed to the drug(s)", "setting": "[6]; in vivo", "value": "neutropenia and fatigue"},
      {"measurement": "median progression-free survival", "setting": "TNBC patients", "value": 1.5, "unit": "months"},
      {"measurement": "grade ≥3 neutropenia or stomatitis", "setting": "[7]; intermittent alisertib schedule in combination with fulvestrant", "value": "no grade ≥3 neutropenia or stomatitis"},
      {"measurement": "grade 3 to 4 neutropenia", "setting": "[7]; [12]", "value": 57, "unit": "%"},
      {"measurement": "grade 3 to 4 stomatitis", "setting": "[7]; [12]", "value": 15, "unit": "%"},
      {"measurement": "half-life", "setting": "[8]", "value": "approximately 20 hours"}
    ]}
  ]
}
